# Screening results (PubChem BioAssay)
# TAAR1 ag: human TAAR1 agonism; Q96RJ0; CHO RD-HGA16 TAAR1, Fluo-8 calcium fluorescence; vehicle wells 0%, saturating PEA agonist 100%; activation, % at 3 µM; actives 0.99% (n = 360,000); AID 624467;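 active = activation above the mean activation of all test compounds in the run plus 3 SD, cut at about 38% in these data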
# Target sequence (Q96RJ0 whole entry, looked up): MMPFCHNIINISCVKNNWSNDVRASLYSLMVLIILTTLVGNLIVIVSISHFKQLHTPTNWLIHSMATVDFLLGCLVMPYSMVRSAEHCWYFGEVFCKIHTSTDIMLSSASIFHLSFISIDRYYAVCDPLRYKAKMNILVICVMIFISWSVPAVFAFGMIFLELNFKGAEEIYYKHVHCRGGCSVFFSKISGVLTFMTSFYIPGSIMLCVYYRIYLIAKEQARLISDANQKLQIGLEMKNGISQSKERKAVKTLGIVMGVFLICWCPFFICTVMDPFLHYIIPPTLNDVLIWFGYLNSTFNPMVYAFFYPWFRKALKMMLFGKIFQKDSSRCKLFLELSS
#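 Test system: RD-HGA16 (CHO) cells co-expressing Gα16 and hTAAR1; dosing: one-point dosing at 3 µM (nominal); timing: 17-24 h seeding, 75 min 37 °C dye, 30 min RT; signal: kinetic Fluo-8 calcium fluorescence; read-out basis: % activation relative to PEA EC100 response; controls: DMSO and PEA EC100; replicates: n 1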
# TAAR1 antag: antagonists of human TAAR1; inhibition, % at 3 µM; actives 1.5% (n = 360,000); CHO RD-HGA16 TAAR1, Fluo-8 calcium fluorescence, antagonist;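 active = inhibition above a per-plate cutoff, the mean inhibition of test compounds on that plate plus 3 SD, cut at about 49% in these data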;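 note: 0% = DMSO plus EC80 beta-PEA response and 100% = DMSO alone without agonist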
#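 Test system: CHO RD-HGA16 cells bearing hTAAR1 | Reagent: β-PEA, EC80 | Compound dosing: 3 µM, single point | Schedule: Dye loading 75 min at 37 °C, then 30 min room temperature | Signal: Calcium fluorescence with Fluo-8 | Evaluation: Percent inhibition of PEA-evoked calcium signal, max/basal emission ratio | Control set: DMSO-only wells and EC80 β-PEA-stimulated wells | Repeats: Singlicate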
# OX1R antag-1: blocks the human orexin 1 receptor; O43613; OX1R-expressing cells, FRET antagonist read-out; inhibition, % at 6.6 µM; actives 1.8% (n = 330,000); in the data active = inhibition mostly above about 38%, no sharp cut-off; inactive = mostly below about 40%;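 note: 0% = agonist challenge alone and 100% = reference antagonist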
# GPR7 antagonist: antagonists of human GPR7 (neuropeptides B/W receptor 1); GPR7-expressing cells, fluorescence antagonist assay; inhibition, % at 4.4 µM; actives 1.1% (n = 290,000); AID 1861; in the data active = inhibition above about 16%, passing the limit was not always enough;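 note: cells stimulated with the agonist NPW; 0% = agonist with vehicle and 100% = vehicle without agonist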
# Target sequence (P48145 whole entry, looked up): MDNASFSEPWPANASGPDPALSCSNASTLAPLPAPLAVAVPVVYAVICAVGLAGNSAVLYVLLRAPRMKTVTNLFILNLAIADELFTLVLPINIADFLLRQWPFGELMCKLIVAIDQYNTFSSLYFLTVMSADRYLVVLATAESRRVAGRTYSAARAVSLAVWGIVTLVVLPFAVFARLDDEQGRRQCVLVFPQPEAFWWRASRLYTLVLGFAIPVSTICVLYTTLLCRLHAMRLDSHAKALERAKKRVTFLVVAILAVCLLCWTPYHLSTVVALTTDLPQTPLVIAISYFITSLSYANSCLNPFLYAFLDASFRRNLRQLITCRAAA
# OX1R antag-2: blocks the human orexin 1 receptor. O43613. CHO/OX1R cells, Fluo-8 calcium fluorescence, orexin A. inhibition, % at 5 µM. actives 0.43% (n = 330,000). AID 434989;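 active = inhibition above its plate's threshold, mean inhibition of all tested compounds on the plate plus 3 SD, cut at about 37% in these data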;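 note: 0% = orexin A challenge wells and 100% = SB-334867-A antagonist wells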
# CHO parental Ca: counter-screen for OX1R antagonists: effect in parental CHO cells; parental CHO-K1, ATP-induced calcium, Fluo-8 fluorescence; inhibition, % at 5.6 µM; actives 0.63% (n = 330,000); AID 463079;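 active = inhibition above that plate's mean sample inhibition plus 3 SD, cut at about 26% in these data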;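 note: 0% = ATP-challenged DMSO wells and 100% = DMSO wells without ATP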
#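 Measured by: calcium-sensitive Fluo-8 fluorescence / Test system: CHO parental line / Controls: ATP-challenged DMSO wells low, unchallenged DMSO wells high / Measure: % inhibition / Compound: single nominal dose of 5.6 µM per compound / Replicates: single well per compound, no replicates / Reagent: ATP as calcium-mobilizing challenge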
# TAAR1 ag confirm: human TAAR1 agonism, confirmed; shares compounds with TAAR1 ag; CHO RD-HGA16 TAAR1, Fluo-8 calcium fluorescence; scaled: DMSO 0%, maximal phenethylamine 100%; activation, % at 3 µM; actives 82% (n = 2,400); AID 651783;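 active = activation above a cutoff set at the run's mean compound activation plus 3 SD, cut at about 39% in these data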
# Ga16 nonsel ag: nonselective agonism, TAAR1 counter-screen; shares compounds with TAAR1 ag; CHO-Ga16 parental, Fluo-8 calcium fluorescence; normalized to maximal ATP response, DMSO zero; activation, % at 3 µM; actives 50% (n = 2,400);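 active = activation above the run cutoff, the mean activation over all tested wells plus 3 SD, cut at about 12% in these data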;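 note: 0% = DMSO wells and 100% = maximal ATP response on the peak over basal ratio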
# TAAR1 desensitize: human TAAR1 agonist that also desensitizes the receptor. shares compounds with TAAR1 ag. CHO RD-HGA16 hTAAR1, Fluo-8 calcium, beta-PEA response inhibition. inhibition, % at 3 µM. actives 46% (n = 2,400);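 active = inhibition above the run cutoff, the mean inhibition of all test compounds plus 3 SD, cut at about 49% in these data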;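 note: beta-PEA stimulus applied at its EC80; loss of beta-PEA calcium signal after compound pretreatment read as receptor desensitization; 0% = DMSO with beta-PEA at EC80 and 100% = DMSO alone without agonist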
# Ga16 antag count: counter-screen for TAAR1 agonists: nonselective Ga16 antagonists | shares compounds with TAAR1 ag | CHO-Ga16 ATP-induced calcium, Fluo-8 fluorescence | inhibition, % at 3 µM | actives 39% (n = 2,400);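 active = inhibition above the plate's mean compound inhibition plus 3 SD, computed per plate, cut at about 22% in these data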;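 note: 0% = EC80 ATP with DMSO and 100% = DMSO wells without ATP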
# Starred values were filed as active, the others as inactive; . = not tested or not shown; + = active, no number. Most compounds without a hit are left out; they make up all but 4.6% or so of the library.
SMILES,TAAR1 ag,TAAR1 antag,OX1R antag-1,GPR7 antagonist,OX1R antag-2,CHO parental Ca,TAAR1 ag confirm,Ga16 nonsel ag,TAAR1 desensitize,Ga16 antag count
CCCCn1nnnc1C(c1ccccc1)N1CCc2ccccc2C1 (stereo not given),-2,11,.,.,.,.,.,.,.,.
O=C(Cn1sc2ccccc2c1=O)Nc1ccc(F)cc1,55*,17,.,.,.,.,59*,39*,33,22*
Cc1ccccc1CN1[C@@H](C)[C@H](c2ccccc2)Oc2cccc(N3CCCC(C)C3)c2S1(=O)=O (stereo not given in full),1,-21,.,.,.,.,.,.,.,.
O=C(CSc1nc2[nH]ncc2c(=O)[nH]1)NCCc1ccccc1,57*,12,2,-1,12,-8,29,0,13,10
CC(C)n1c(O)c(N=Nc2ccc(Cl)nn2)c2ccccc21,8,0,0,-1,-12,-2,.,.,.,.
O=C(CSC1=NS(=O)(=O)c2ccccc2N1)NCCc1ccccc1,89*,71*,19,.,-3,-7,89*,7,75*,5
Cc1ccc(N(CC(=O)Nc2ccccc2C(=O)NCc2ccco2)S(=O)(=O)c2ccccc2)cc1C,2,14,44,-23,-3,-6,.,.,.,.
CSc1nnc(-c2ccc(F)cc2)o1,12,-2,14,-6,-3,-5,.,.,.,.
O=[N+]([O-])c1ccc(S(=O)(=O)NNC(=S)NCCc2ccccc2)cc1,52*,-23,27,-6,-6,-4,56*,3,6,7
COc1ccc(S(=O)(=O)Nc2cccc(S(=O)(=O)NC3=NCCC3)c2)cc1[N+](=O)[O-],2,-10,15,.,-9,-13,.,.,.,.
O=C(Nc1ccc(Cl)c(C(F)(F)F)c1)NC1CC2CCCC(C1)N2C1CC1 (stereo not given),68*,25,10,-1,-12,-3,70*,25*,41,25*
Cc1cc(C)nc(OC(C(=O)O)C(OCCc2ccccc2)(c2ccccc2)c2ccccc2)n1 (stereo not given),99*,18,0,-9,-21,-28,126*,85*,20,3
O=C(Nc1ccc(Cn2ccnc2)cc1)c1cccc(C(F)(F)F)c1,42*,31,.,4,.,.,57*,0,36,10
C[C@H]1[C@H](c2ccccc2)Oc2cccc(NCCc3ccccc3)c2S(=O)(=O)N1Cc1ccc(F)cc1,79*,2,.,.,.,.,70*,2,18,10
COc1ccccc1N1CCN(C(=O)c2cc(S(=O)(=O)N3CCCCC3)ccc2C)CC1,11,24,6,.,-18,-24,.,.,.,.
CCc1cccc2c1NC(=O)C2(O)N1CCCC(C)C1 (stereo not given),2,-19,12,0,3,-4,.,.,.,.
O=C(CCC(=O)Nc1ccc(F)cc1)N/N=C/c1ccccc1O,54*,-8,6,-1,-4,-7,72*,5,48,11
CC(NC(=O)CN(C)S(=O)(=O)c1cccc2nsnc12)c1ccccc1 (stereo not given),2,-18,35,-9,-11,-15,.,.,.,.
COc1cccc(CNC(=O)C2CCN(C(=O)N3CC(C)Oc4ccccc43)CC2)c1 (stereo not given),5,12,-2,-5,-10,0,.,.,.,.
CN(CCc1ccccc1)Cc1nc(-c2cnccn2)no1,53*,-11,7,-9,-21,-8,34,1,13,11
CCOC(=O)[C@H]1[C@H]2COc3ccc(Br)cc3[C@@H]2N2C(=O)c3cc(OC)c(OC)cc3NC(=O)[C@@]12C,76*,27,25,.,-11,-6,101*,44*,28,7
O=C(CN1CCc2ccccc2C1)Nc1ccccc1C(F)(F)F,56*,4,4,-7,1,-4,75*,10,52*,4
CC(C)c1cc(C(=O)Nc2cccc(C(F)(F)F)c2)no1,7,3,19,-7,-2,-4,.,.,.,.
N#Cc1ccc(COC(=O)c2cnc3ccccc3n2)cc1,1,-8,14,-4,-12,0,.,.,.,.
COc1ccc2[nH]c(=O)c(CN(CCc3ccccc3)Cc3nnnn3CC3CCCO3)cc2c1 (stereo not given),84*,72*,33,-15,-18,-25,88*,8,81*,25*
SMILES,TAAR1 ag,TAAR1 antag,OX1R antag-1,GPR7 antagonist,OX1R antag-2,CHO parental Ca,TAAR1 ag confirm,Ga16 nonsel ag,TAAR1 desensitize,Ga16 antag count
COc1ccc([C@H]2CN(CCc3ccccc3)C(=O)[C@@H]2CC(=O)Nc2ccccc2)cc1,50*,21,.,.,.,.,35,6,10,13
COc1ccc(-c2cc(C(=O)NCC(C)C)no2)cc1,72*,42,20,-9,-7,-6,-1,2,77*,20
O=C(CSc1nc2ccccc2c(=O)n1Cc1ccc(F)cc1)NCc1cccs1,95*,96*,23,-9,-23,-20,92*,52*,99*,68*
Cc1nn(-c2ccccc2)c(C)c1/C=N/n1c(-c2ccc(Cl)cc2)n[nH]c1=S,3,3,3,-2,-3,-9,.,.,.,.
N#Cc1ccc(/C=C/C(=O)c2cccnc2)cc1,5,-9,13,0,-11,-1,.,.,.,.
CC1(c2ccccc2)NC(=O)N(CC(=O)NCC2CCCO2)C1=O (stereo not given),1,-9,6,.,-14,-1,.,.,.,.
O=C1N=C(N2CCOCC2)S/C1=C\c1ccc(OS(=O)(=O)c2ccccc2)cc1,10,15,2,7,-33,-14,.,.,.,.
Cc1nc2c(C(=O)NCCc3ccccc3Cl)c[nH]n2c(=O)c1Cl,84*,61*,10,2,-16,-4,80*,14*,83*,5
Cc1ccc(-c2nnc(COC(=O)c3cc(=O)[nH]c4ccccc34)o2)cc1,0,-27,33,-6,-29,-24,.,.,.,.
CCCCN1C(=O)C(CC(=O)NCCN2CCOCC2)CC(C(=O)N2CCOCC2)=C1C (stereo not given),2,-17,.,.,.,.,.,.,.,.
NC(=O)COc1ccc(C(=O)NCC2(N3CCOCC3)CCCCC2)cc1,0,4,6,.,-2,-12,.,.,.,.
